Published values collected from several papers.
Each line is one published result; the experiments were not run side by side.
Target: Cyclin-dependent kinase 11A (CDK11A, Homo sapiens, UniProt Q9UQ88)
Residues used in one study (Q9UQ88 1-783): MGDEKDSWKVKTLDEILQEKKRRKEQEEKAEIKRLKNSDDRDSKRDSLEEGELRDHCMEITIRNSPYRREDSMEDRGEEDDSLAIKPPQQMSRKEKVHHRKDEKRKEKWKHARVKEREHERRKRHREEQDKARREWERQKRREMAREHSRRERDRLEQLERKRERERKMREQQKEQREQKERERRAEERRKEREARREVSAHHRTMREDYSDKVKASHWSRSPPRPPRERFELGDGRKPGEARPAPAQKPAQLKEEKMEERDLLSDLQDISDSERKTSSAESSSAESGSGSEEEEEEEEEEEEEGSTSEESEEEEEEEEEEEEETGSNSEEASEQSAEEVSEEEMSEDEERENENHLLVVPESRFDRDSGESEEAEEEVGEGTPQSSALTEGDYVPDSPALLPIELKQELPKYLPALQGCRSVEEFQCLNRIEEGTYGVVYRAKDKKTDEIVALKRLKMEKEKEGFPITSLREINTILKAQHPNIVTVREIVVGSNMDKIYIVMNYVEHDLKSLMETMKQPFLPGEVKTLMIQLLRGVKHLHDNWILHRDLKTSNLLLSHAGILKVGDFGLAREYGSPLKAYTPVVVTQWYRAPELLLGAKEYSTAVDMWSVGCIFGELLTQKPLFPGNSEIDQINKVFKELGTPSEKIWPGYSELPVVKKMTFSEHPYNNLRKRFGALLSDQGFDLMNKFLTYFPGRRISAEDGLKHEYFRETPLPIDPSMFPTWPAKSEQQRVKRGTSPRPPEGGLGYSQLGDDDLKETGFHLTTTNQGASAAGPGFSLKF

| SMILES | test | conditions | remaining binding |
| --- | --- | --- | --- |
| c1cncc(-c2cccc(Nc3nccc(NC4CCCCC4)n3)c2)c1 | binding, competition with immobilised ligand | 10 µM | 98% |
| N[C@H]1CCN(c2nccc(-c3cnn4ncccc34)n2)C1 | binding | 1 µM | 82% |
| O=C(NCC1CCOCC1)c1n[nH]cc1NC(=O)c1c(F)cccc1F | binding, competition with immobilised ligand | 1 µM | 91% |
| CCC(=O)N[C@H]1CC[C@@H](C(=O)N(C)c2ccc(-c3nc4ccccc4o3)cc2)C1 | cell-free assay, competition with immobilised ligand | 1 µM | 97% |
| CN(C)c1ncc(F)c(-c2cnn3ncccc23)n1 | binding | 1 µM | 97% |
| O=C(c1ccc(Nc2ncc(Cl)c(-c3cc4ccccc4s3)n2)cc1)N1CCC(N2CCCC2)CC1 | binding, competition with immobilised ligand | 1 µM | 85% |
| C[C@@H](c1ccc(-n2cnc3c(N)ncnc32)cc1)N1CCc2nn(C)c(Cc3ccccc3)c2C1=O | binding, competition with immobilised ligand | 0.1 µM | 100% |
| CN1CCN(c2cnc3c(C4CCN(C(=O)c5ccc(OC(F)(F)F)cc5N)CC4)ncnc3c2)CC1 | binding, competition with immobilised ligand | 1 µM | 61% |
| O=C(NCCCN1CCOCC1)c1ccc(Nc2ncc(Cl)c(-c3ccc(Cl)s3)n2)cc1 | binding, competition with immobilised ligand | 1 µM | 23% |
| CC(=O)N1CCC(c2ccc(C(=O)NC3=NCCN3)cc2C(F)(F)F)CC1 | binding, competition with immobilised ligand | 1 µM | 100% |
| F[C@@H]1CCN(c2nccc(-c3cnn4ncccc34)n2)C1 | binding | 1 µM | 100% |
| Cn1cc(Cl)c2c(Oc3c(F)cc(Nc4cc(Cl)nc(N)n4)cc3F)ccnc21 | binding, competition with immobilised ligand | 0.1 µM | 100% |
| O=C(NCCCN1CCOCC1)c1ccc(Nc2nccc(-c3cc4ccccc4s3)n2)cc1 | binding, competition with immobilised ligand | 1 µM | 56% |
| COc1ccnn2ncc(-c3ccnc(N(C)C)n3)c12 | binding | 1 µM | 100% |
| Nc1ncc2c(n1)-c1c([nH]c3ccc(C#CC4CC4)cc13)CCCC2 | binding, competition with immobilised ligand | 1 µM | 93% |
| C[C@@H]1CCN(c2nccc(-c3cnn4ncccc34)n2)C1 | binding | 1 µM | 85% |
| COc1cnc(Nc2cccc(S(N)(=O)=O)c2)nc1N1CCN(c2ccccc2)CC1 | binding, competition with immobilised ligand | 1 µM | 93% |
| O=C(Nc1cccnn1)N1CCC(=Cc2cccc(Oc3ccc(C(F)(F)F)cn3)c2)CC1 | cell-free assay, competition with immobilised ligand | 1 µM | 82% |
| COc1ncc2cc3ccccc3nc2c1C#N | binding, competition with immobilised ligand | 5 µM | 93% |
| O=C(NCc1ncc(C(F)(F)F)cc1Cl)c1ccc2c(c1)C1(CCS(=O)(=O)CC1)[C@@H](C1CC1)N2S(=O)(=O)c1ccc(F)cc1 | binding, competition with immobilised ligand | 1 µM | 100% |
| CN(C)c1nccc(-c2cnn3ncccc23)n1 | binding | 1 µM | 92% |
